In ChEMBL document CHEMBL4020832, “Development of (6 R)-2-Nitro-6-[4-(trifluoromethoxy)phenoxy]-6,7-dihydro-5 H-imidazo[2,1- b][1,3]oxazine (DNDI-8219): A New Lead for Visceral Leishmaniasis” (J Med Chem, 2018):

Tests used:
[1] = system: Liver; assay: Metabolic stability in human liver microsomes assessed as parent compound remaining at 0.5 uM after 0.5 hr; format: ADME, microsome
[2] = system: Liver; assay: Metabolic stability in CD-1 mouse liver microsomes assessed as parent compound remaining at 0.5 uM after 0.5 hr; format: ADME, microsome
[3] = Metabolic stability in hamster liver microsomes assessed as parent compound remaining at 1 uM after 1 hr; format: ADME, microsome; details: read-out: Stability
[4] = Cmax in golden Syrian hamster at 40 mg/kg, po by LC-MS/MS analysis; format: ADME, organism-based, Mesocricetus auratus; set-up: dose 40 mg/kg, route oral; details: in vivo
How it was run: (§1)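 Fasted female golden Syrian hamsters. IV dose was 2 mg/kg as a solution in 20% NMP and 40% PEG-400 in citrate buffer (pH 3). Oral dosing at 40–50 mg/kg used PEG-400 as vehicle. Plasma was quantified by LC–MS/MS. AUClast was taken to the last time point (24 or 48 h).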

[5] = system: Liver; assay: Metabolic stability in human liver microsomes assessed as parent compound remaining at 1 uM after 1 hr; format: ADME, microsome
[6] = system: Liver; assay: Metabolic stability in CD-1 mouse liver microsomes assessed as parent compound remaining at 1 uM after 1 hr; format: ADME, microsome
[7] = system: Syrian golden hamster; assay: Oral bioavailability in golden Syrian hamster at 40 mg/kg by LC-MS/MS analysis; format: ADME, organism-based, Mesocricetus auratus; details: in vivo
[8] = Half life in golden Syrian hamster at 2 mg/kg, iv by LC-MS/MS analysis; format: ADME, organism-based, Mesocricetus auratus; details: in vivo; how it was run: as §1
[9] = AUClast in golden Syrian hamster at 2 mg/kg, iv after 24 to 48 hrs by LC-MS/MS analysis; format: ADME, organism-based, Mesocricetus auratus; details: in vivo; how it was run: as §1
[10] = Tmax in golden Syrian hamster at 40 mg/kg, po by LC-MS/MS analysis; format: ADME, organism-based, Mesocricetus auratus; details: in vivo
[11] = Initial concentration in golden Syrian hamster at 2 mg/kg, iv by LC-MS/MS analysis; format: ADME, organism-based, Mesocricetus auratus; details: in vivo
How it was run: (§2)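 Fasted female golden Syrian hamsters given 2 mg/kg iv as a solution in 20% NMP and 40% PEG-400 in citrate buffer pH 3. Plasma concentrations determined by LC–MS/MS to derive PK parameters.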

[12] = system: Mus musculus; assay: Cmax in Swiss albino mouse at 40 mg/kg, po by LC-MS/MS analysis; format: ADME, organism-based; set-up: dose 40 mg/kg, route oral; details: in vivo
[13] = system: Mus musculus; assay: AUClast in Swiss albino mouse at 40 mg/kg, po after 24 to 48 hrs by LC-MS/MS analysis; format: ADME, organism-based; details: in vivo
[14] = Metabolic stability in hamster liver microsomes assessed as parent compound remaining at 0.5 uM after 0.5 hr; format: ADME, microsome; details: read-out: Stability
[15] = system: Mus musculus; assay: Tmax in Swiss albino mouse at 40 mg/kg, po by LC-MS/MS analysis; format: ADME, organism-based; details: in vivo
[16] = Volume of distribution at steady state in golden Syrian hamster at 2 mg/kg, iv by LC-MS/MS analysis; format: ADME, organism-based, Mesocricetus auratus; details: in vivo, read-out: Vdss; how it was run: as §2
[17] = AUClast in golden Syrian hamster at 40 mg/kg, po after 24 to 48 hrs by LC-MS/MS analysis; format: ADME, organism-based, Mesocricetus auratus; details: in vivo; how it was run: as §1
[18] = Half life in Swiss albino mouse at 40 mg/kg, po by LC-MS/MS analysis; format: ADME, organism-based; details: in vivo
[19] = Clearance in golden Syrian hamster at 2 mg/kg, iv by LC-MS/MS analysis; format: ADME, organism-based, Mesocricetus auratus; details: in vivo
[20] = Half life in golden Syrian hamster at 40 mg/kg, po by LC-MS/MS analysis; format: ADME, organism-based, Mesocricetus auratus; details: in vivo
[21] = Volume of distribution at steady state in Swiss albino mouse at 1 mg/kg, iv by LC-MS/MS analysis; format: ADME, organism-based; details: in vivo, read-out: Vdss
How it was run: (§3)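 Male Swiss albino mice given 1 mg/kg iv in 20% NMP/40% PEG-400 in 100 mM citrate buffer pH 3. Plasma sampled at 0.083, 0.25, 0.5, 1, 2, 4, 6, 8, 10, 24 and 48 h. Levels measured by LC–MS/MS; noncompartmental PK parameters.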

[22] = system: Mus musculus; assay: Half life in Swiss albino mouse at 1 mg/kg, iv by LC-MS/MS analysis; format: ADME, organism-based; details: in vivo
[23] = Clearance in Swiss albino mouse at 1 mg/kg, iv by LC-MS/MS analysis; format: ADME, organism-based; details: in vivo
[24] = AUClast in Swiss albino mouse at 1 mg/kg, iv after 24 to 48 hrs by LC-MS/MS analysis; format: ADME, organism-based; details: in vivo
[25] = Tmax in Swiss albino mouse at 25 mg/kg, po by LC-MS/MS analysis; format: ADME, organism-based; details: in vivo
How it was run: (§4)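 Male Swiss albino mice dosed orally at 25 mg/kg as a suspension in 0.5% CMC/0.08% Tween 80 in water. Plasma sampled 0.25–48 h, analysed by LC–MS/MS. F from dose-normalized AUClast against a 1 mg/kg iv dose.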

[26] = system: Mus musculus; assay: Oral bioavailability in Swiss albino mouse at 25 mg/kg by LC-MS/MS analysis; format: ADME, organism-based; details: in vivo; how it was run: as §4
[27] = Cmax in Swiss albino mouse at 25 mg/kg, po by LC-MS/MS analysis; format: ADME, organism-based; set-up: dose 25 mg/kg, route oral; details: in vivo
[28] = AUClast in Swiss albino mouse at 25 mg/kg, po after 24 to 48 hrs by LC-MS/MS analysis; format: ADME, organism-based; details: in vivo
[29] = Initial concentration in Swiss albino mouse at 1 mg/kg, iv by LC-MS/MS analysis; format: ADME, organism-based; details: in vivo; how it was run: as §3

Row | SMILES | Stability [1] | Stability [2] | remaining at 1 h, 1 µM [3] | Stability [5] | Stability [6] | remaining at 0.5 h, 0.5 µM [14] | also measured
1 | O=C(N[C@H]1COc2nc([N+](=O)[O-])cn2C1)c1cccc(OC(F)(F)F)c1 |  |  | 59% |  |  |  | 
2 | O=[N+]([O-])c1cn2c(n1)OC[C@H](OCc1cccnc1-c1ccc(OC(F)(F)F)cc1)C2 |  |  | 3% | 35% | 44% |  | 
3 | O=[N+]([O-])c1cn2c(n1)OCC(COc1ccc(OC(F)(F)F)cc1)C2 (centres undefined) | 78% | 88% |  |  |  | 70% | Vd [21]: 2.5 L/kg; t1/2 [22]: 2 h; clearance [23]: 13 mL/min/kg; AUC(0-t) [24]: 1250 ng·h/mL; Tmax [25]: 1 h; F [26]: 50%; Cmax [27]: 1500 ng/mL; AUC(0-t) [28]: 15700 ng·h/mL; C0 [29]: 340 ng/mL
4 | O=[N+]([O-])c1cn2c(n1)OC[C@H](OCc1ccc(OC(F)(F)F)cc1)C2 |  |  |  |  | 86% | 31% | 
5 | O=[N+]([O-])c1cn2c(n1)OC[C@H](OCc1ncccc1-c1ccc(OC(F)(F)F)cc1)C2 |  |  |  | 8% | 0.2% |  | 
6 | O=[N+]([O-])c1cn2c(n1)OC[C@H](NCc1ccc(OC(F)(F)F)cc1)C2 |  |  | 7.5% |  | 61% |  | 
7 | O=[N+]([O-])c1cn2c(n1)OC[C@H](Oc1ccc(-c3ccc(F)cc3)nc1)C2 |  |  |  | 73% | 59% |  | 
8 | O=[N+]([O-])c1cn2c(n1)OC[C@@H](OCc1csc(-c3ccc(OC(F)(F)F)cc3)n1)C2 | 78% | 75% |  |  |  | 43% | 

Second part, led by results:

Row | Stability [1] | Stability [2] | remaining at 1 h, 1 µM [3] | Stability [5] | Stability [6] | remaining at 0.5 h, 0.5 µM [14] | SMILES | also measured
9 | 79% | 68% |  |  |  |  | O=[N+]([O-])c1cn2c(n1)OC[C@H](OCc1cccc(-c3ccc(F)cc3)n1)C2 | 
10 | 75% | 79% | 10% | 27% | 40% | 69% | O=[N+]([O-])c1cn2c(n1)OC[C@H](OCc1ccc(-c3ccc(OC(F)(F)F)cc3F)cn1)C2 | Cmax [4]: 4200 ng/mL; F [7]: 74%; half-life [8]: 3.9 h; AUC(0-t) [9]: 1890 ng·h/mL; Tmax [10]: 2 h; C0 [11]: 940 ng/mL; Cmax [12]: 32000 ng/mL; AUClast [13]: 265000 ng·h/mL; Tmax [15]: 3.3 h; Vd [16]: 4.2 L/kg; AUC(0-t) [17]: 26700 ng·h/mL; half-life [18]: 6.1 h; clearance [19]: 18 mL/min/kg; half-life [20]: 3.9 h
11 | 71% | 86% | 11% | 49% | 56% | 45% | O=[N+]([O-])c1cn2c(n1)OC[C@H](OCc1ccc(-c3ccc(OC(F)F)cc3)cn1)C2 | 
12 | 68% | 68% |  |  |  | 31% | O=[N+]([O-])c1cn2c(n1)OC[C@H](OCc1cccc(-c3ccc(OC(F)(F)F)cc3)n1)C2 | 
13 | 88% | 84% |  |  |  | 69% | O=[N+]([O-])c1cn2c(n1)OC[C@@H](OCc1ccc(-c3ccc(OC(F)(F)F)cc3F)cn1)C2 | 
14 | 65% | 81% | 5.8% | 16% | 27% | 57% | O=[N+]([O-])c1cn2c(n1)OC[C@H](OCc1ccc(-c3ccc(OC(F)(F)F)cc3Cl)cn1)C2 | 
15 | 96% | 74% |  |  |  |  | O=[N+]([O-])c1cn2c(n1)OC[C@@H](OCc1cccc(-c3ccc(F)cc3)n1)C2 | 
